These results are taken from ChEMBL document CHEMBL1667841, “Furoxan nitric oxide donor coupled chrysin derivatives: synthesis and vasculoprotection” (Bioorg Med Chem Lett, 2011).

In general, IC50 refers to the concentration that gives 50% inhibition. Low values mean greater potency in that assay, high ones weaker potency in that assay.

Bounds are passed on as bounds.

Series [1] concerns the target Aldo-keto reductase family 1 member B1 (Homo sapiens, UniProt P15121). The series can be described thus: Inhibition of aldose reductase by spectrophotometric analysis.
Series [2] is described as follows: Inhibition of advanced glycation end product formation in phosphate buffered saline at pH 7.4 after 14 days by fluorospectrophotometry. It counts as physicochemical.
Series [3] is described as follows: Induction of NO release in phosphate buffered saline of pH 7.4 at 10^-4 M after 1 hr by Griess assay in presence of L-cysteine. The class given is physicochemical. Particulars: buffer, pH 7.4, 1 h, 100 µM. A digest of the protocol:
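Compound at 10^-4 M final in 1:1 v/v 50 mM PBS (pH 7.4)/MeOH containing 5 × 10^-4 M L-cysteine, 1 h at 37 °C; mixture treated with Griess reagent, 10 min at room temperature, absorbance 540 nm. Nitrite quantified against sodium nitrite standards (10–80 nmol/mL); expressed as % of theoretical 1 mol NO/mol compound, n = 3.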
On the technique in general: The Griess reaction detects nitrite, a stable product of nitric oxide.

Consider `CC(=O)Oc1cc(OCC(=O)OCc2c(-c3ccccc3)no[n+]2[O-])cc2oc(-c3ccccc3)cc(=O)c12`, for which the midpoint of inhibition in series [1], the IC50, lay at 900 nM.

In series [1], `CC(=O)Oc1cc(OCC(=O)OCc2ccc(OCc3c(-c4ccccc4)no[n+]3[O-])cc2)cc2oc(-c3ccccc3)cc(=O)c12` returned an IC50 of 1930 nM.

For the compound `O=C(COc1cc(O)c2c(=O)cc(-c3ccccc3)oc2c1)OCc1cccc(OCc2c(-c3ccccc3)no[n+]2[O-])c1`, in series [1], the IC50 was 220 nM.

On to `O=C(COc1cc(O)c2c(=O)cc(-c3ccccc3)oc2c1)OCc1ccc(OCc2c(-c3ccccc3)no[n+]2[O-])cc1`, for which, in series [1], the half-maximal inhibitory concentration (IC50) worked out at 400 nM.

For the compound `O=c1cc(-c2ccccc2)oc2cc(O)cc(O)c12` [CHRYSIN], the concentration for half-maximal inhibition (IC50) is 7780 nM in series [1] and 63.5 µM in series [2].

`O=C(COc1cc(O)c2c(=O)cc(-c3ccccc3)oc2c1)OCc1c(-c2ccccc2)no[n+]1[O-]` returned an IC50 in series [1] of 750 nM.

For the compound `CC(=O)Oc1cc(OCC(=O)OCc2cccc(OCc3c(-c4ccccc4)no[n+]3[O-])c2)cc2oc(-c3ccccc3)cc(=O)c12`, in series [3], the Activity amounted to 1.89%. For the same compound, the IC50 came to 1620 nM in series [1] and 26.4 µM in series [2].

`[O-][n+]1onc(-c2ccccc2)c1CO` displayed an IC50 in series [1] of at least 10000 nM.

`N=C(N)NN` [PIMAGEDINE] showed an IC50 in series [2] of 826 µM.
